# High-throughput results: PubChem BioAssay, The Scripps Research Institute Molecular Screening Center
# NPY Y2 blocker: blocks the human neuropeptide Y Y2 receptor. NPY-Y2 expressing cells, antagonist mode. hit rate 0.99% among 140,000. AID 793. P49146. inhibition, % at 2.7 µM
# NPY-Y1 antag: antagonists of human neuropeptide Y receptor Y1 | AID 1040 | hit rate 1% among 200,000 | inhibition, % at 3.6 µM | HEK293-CNG Y1 cells, membrane potential fluorescence; NPY at EC95, then isoproterenol;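 active means inhibition above the campaign mean inhibition of all tested compounds plus 3 SD, cut at about 20% in these data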
# Target sequence (P25929 whole entry, looked up): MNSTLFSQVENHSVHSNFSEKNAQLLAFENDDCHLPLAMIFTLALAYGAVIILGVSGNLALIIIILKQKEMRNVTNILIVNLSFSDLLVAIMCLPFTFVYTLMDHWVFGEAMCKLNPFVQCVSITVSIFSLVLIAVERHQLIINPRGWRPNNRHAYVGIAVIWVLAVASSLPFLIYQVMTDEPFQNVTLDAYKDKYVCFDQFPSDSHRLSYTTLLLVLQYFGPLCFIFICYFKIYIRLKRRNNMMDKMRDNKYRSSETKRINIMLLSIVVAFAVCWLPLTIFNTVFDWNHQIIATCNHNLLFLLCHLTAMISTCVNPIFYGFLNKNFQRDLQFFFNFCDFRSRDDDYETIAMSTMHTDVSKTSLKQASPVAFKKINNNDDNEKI
#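 Assay system: HEK293 Y1/CNG channel cell line; Doses: single compound dose of 3.6 µM, 0.4% DMSO; Timing: dye 3 h, compound 60 min room temperature, stimulation 45 min; Technique: Membrane-potential fluorescent dye readout; Measure: % inhibition of NPY effect.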
# NPY1 pot ag: potentiators or agonists of human neuropeptide Y receptor Y1; P25929; NPY-Y1 expressing cells, potentiator/agonist activation; activation, % at 3.6 µM; hit rate 0.37% among 220,000; in the data active means activation above about 33%, passing the limit was not always enough;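 further: cells stimulated with NPY at EC10 then isoproterenol at EC100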
# NPY-Y2 PAM-ag: potentiates or activates human NPY-Y2 receptor; P49146; cells expressing NPY-Y2, potentiator/agonist read-out; activation, % at 3.6 µM; hit rate 0.45% among 220,000; AID 1359; in the data active means activation above about 27%;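 further: cells stimulated with NPY near EC25 plus isoproterenol at EC100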
# NPY-Y1 ant conf: confirmation of human neuropeptide Y receptor Y1 antagonists. hit rate 21% among 1,200. inhibition, % at 3.6 µM. AID 1254. HEK293-CNG NPY-Y1, membrane potential fluorescence, cAMP; NPY challenge against isoproterenol-raised cAMP. shares compounds with NPY-Y1 antag; in the data active means inhibition above about 20%
# NPY-Y2 antag ct: antagonizes human NPY-Y2, counter-screen to NPY-Y1 antagonists. HEK293 NPY-Y2 CNG membrane potential fluorescence, antagonism; cells given NPY, then isoproterenol. shares compounds with NPY-Y1 antag. AID 1255. hit rate 28% among 1,200. inhibition, % at 3.6 µM
# Hits are given with their value; - = inactive; . = no result given. This is a sample that favours compounds with a hit; in the whole collection about 1.8% have one here. Unless noted, no stated cut-off is given here; in the data, active means inhibition above about 17%; inactive means the rest.
SMILES,NPY Y2 blocker,NPY-Y1 antag,NPY1 pot ag,NPY-Y2 PAM-ag,NPY-Y1 ant conf,NPY-Y2 antag ct
COc1cccc(Cn2c(-c3nonc3N)nc3ccccc32)c1,-,26,-,-,-,-
CC(C)C(=O)N1CCN(c2ccccc2NC(=O)c2ccc(C#N)cc2F)CC1,.,42,-,-,-,-
CCOC1(c2ccccc2)OC(=O)c2ccccc21 (stereo not given),-,-,-,-,.,.
CCCCCC(=O)NC(=S)Nc1cccc(-c2nc3ncccc3o2)c1,.,.,-,-,.,.
CN(C)S(=O)(=O)N(CC(=O)Nc1ccc(F)c(F)c1)c1ccccc1,-,-,-,-,.,.
CCCOc1ccc(N2C(=O)CC(N(CCc3ccc(OC)cc3)C(=O)c3ccccc3)C2=O)cc1 (stereo not given),.,.,-,-,.,.
COc1ccc(OCC(=O)O/N=C(\N)Cc2ccc(Cl)cc2)cc1,-,23,-,-,-,-
CCCCCCCCCCOC(=O)C[N+](C)(C)C/C=C(/C)Cl,-,23,-,-,-,-
O=C(c1ccco1)N1CCN(C(c2ccc(Cl)cc2)c2nnnn2Cc2ccccc2)CC1 (stereo not given),-,21,-,-,-,-
CC(/C=N/NC(=O)c1n[nH]c2c1CCC2)=C\c1ccccc1,-,22,-,-,-,17
O=C(O)Cc1nn(Cc2ccc(Cl)cc2)c(=O)c2ccccc12,.,-,-,-,.,.
O=C(c1ccc(F)cc1)N1CCN(c2cc(N3CCCCC3)c(F)cc2[N+](=O)[O-])CC1,-,-,-,-,.,.
O=C(COC(=O)c1ccc2[nH]c3c(c2c1)CCCC3)Nc1ccccc1,-,-,-,-,.,.
O=C(O)CCC(=O)N1CCN(c2ncccc2C(F)(F)F)CC1,.,.,-,-,.,.
Cc1cccc(OCCNC(=O)c2ccc(Oc3ccc(C(F)(F)F)cc3[N+](=O)[O-])cc2)c1,-,21.6,-,-,28.5,-
CN(C)Cc1cc(CCNC(=O)c2ccc(Cl)cc2)ccc1O,-,22,-,-,-,-
CC/C=C\[C@H](O)[C@H](O)C1=C(C)C(=O)[C@]2(O1)C(=O)N[C@@](OC)(C(=O)c1ccccc1)C2O (stereo not given in full),.,-,-,-,.,.
CCOC(=O)c1sc(NC(=O)CSc2nnc(C)s2)c(C(=O)OCC)c1C,-,-,-,-,.,.
CCOC(=O)C1(CC2CCCCO2)CCN(S(=O)(=O)c2cccc(F)c2)CC1 (stereo not given),.,-,-,-,.,.
O=C(N/N=C/c1ccc(Br)s1)c1c[nH]c2ccccc12,-,20,-,-,-,-
O=C(CN1C(=O)C2C3c4ccccc4C(c4ccccc43)C2C1=O)Nc1cccc(C(=O)O)c1 (stereo not given),-,-,-,-,.,.
CC(C(=O)OCC(=O)Nc1cccc(S(=O)(=O)N(C)C)c1)N1C(=O)c2ccccc2C1=O (stereo not given),.,-,-,-,.,.
O=C(O)/C=C/S(=O)(=O)c1ccc2ccccc2c1,.,.,-,-,.,.
CN(CC(O)COc1ccccc1F)C1CCCCC1 (stereo not given),.,-,-,-,.,.
Clc1ccc(OCCOCCN2CCc3ccccc3C2)c(Cl)c1,-,25,-,-,-,-
SMILES,NPY Y2 blocker,NPY-Y1 antag,NPY1 pot ag,NPY-Y2 PAM-ag,NPY-Y1 ant conf,NPY-Y2 antag ct
CCn1c2ccccc2c2cc(NC(=O)c3cc(OC)cc(OC)c3)ccc21,-,-,-,-,.,.
CCC(Oc1ccc2ccccc2c1)C(=O)O (stereo not given),-,21,-,-,-,-
c1ccc2c(c1)oc1c(N3CCOCC3)ncnc12,-,-,-,-,.,.
Cc1ccc(C(=O)N(CC(=O)NC2CCCC2)Cc2cccs2)s1,-,-,-,-,.,.
COc1ccc(C(=O)Nc2cc3c(cc2OC)CCCC3)cc1Br,-,28.6,-,-,-,-
CCN(CC)CCSc1nc2ccccc2c(=S)n1-c1ccccc1,.,57,-,-,20,24
CCC(C)[C@H](NC(=O)NCc1ccc(S(N)(=O)=O)cc1)C(=O)O (stereo not given in full),.,.,-,-,.,.
CCOc1ncccc1C(=O)N1CCN(c2cccc(C)c2C)CC1,.,24,-,-,-,-
Cc1ccc(-c2noc(COc3ccccc3C)n2)cc1,-,22,-,-,-,-
O=C1CC(C(=O)O)S/C(=N\N=C\c2ccc(Br)cc2)N1 (stereo not given),.,.,-,-,.,.
CCOC(=O)CNC(c1ccccc1)c1cc(Br)ccc1NC(=O)OCC (stereo not given),-,-,-,-,.,.
c1ccc2c3c([nH]c2c1)-c1[nH]ncc1CC3,-,-,-,-,.,.
CCOC(=O)C1(Cc2ccccc2)CCN(Cc2cccn2-c2nccs2)CC1,.,29,-,-,-,22
CCCCCCn1c2c(c(=N)c3c1CCC3)CCC2,-,24,-,-,29,-
COc1ccc(CCNC(=O)CCn2c(SCC(=O)N3CCCC3)nc3ccccc3c2=O)cc1OC,.,.,-,-,.,.
COc1cc(CNc2ccccc2Oc2cc(=O)n(C)c(=O)n2C)cc(OC)c1OC,-,36,-,-,-,-
CCOC(=O)CNC(=O)C1COc2ccccc2O1 (stereo not given),.,.,-,-,.,.
COc1ccc(NC(=O)c2ccc(-c3nn(C)c(=O)c4ccccc34)cc2)cc1C(N)=O,.,.,-,-,.,.
CCOC(=O)c1cc2ccccc2n1CCN(CC)CC,-,25,-,-,-,-
CNCC(C)COc1ccccc1OCc1ccccc1 (stereo not given),-,22,-,-,-,-
S=c1[nH]nc(-c2cccc(Br)c2)o1,-,24,-,-,-,-
C=CCNC(=O)C1(c2ccccc2)CC1(Cl)Cl (stereo not given),-,-,-,-,.,.
O=C(NC1CCCC1)C(c1ccccc1F)N(C(=O)Cc1cccs1)c1ccc2c(c1)OCCO2 (stereo not given),-,20,-,-,-,-
Nc1nc(CCOc2ccc(F)cc2)cs1,.,-,-,-,.,.
COc1cccc(C2=NOC(C(=O)NCc3ccco3)C2)c1 (stereo not given),-,-,-,-,.,.
SMILES,NPY Y2 blocker,NPY-Y1 antag,NPY1 pot ag,NPY-Y2 PAM-ag,NPY-Y1 ant conf,NPY-Y2 antag ct
Cc1ccc(N2C(=O)C3ON(c4ccccc4)C(CC(C)C)C3C2=O)cc1 (stereo not given),.,.,-,-,.,.
Clc1ncnc2scc(-c3ccc(Br)cc3)c12,-,-,-,-,.,.
COc1ccccc1CN1C[C@@H]2C[C@@H](C3=Cc4cc(Cl)ccc4OC3)N3CCC[C@@]23C1=O,.,24,-,-,-,-
COC(=O)c1cccc(Oc2cccc(C(F)(F)F)c2)n1,.,-,-,-,.,.
COc1ccccc1OCCOCCOc1c(C)cc(C)cc1Br,-,24,-,-,-,-
COc1ccc(O)c(/C=N/NC(=O)c2cc(=O)[nH]c3ccccc23)c1,.,.,-,-,.,.
Cc1nc2scc(-c3ccccc3)c2c(=O)n1N=C1C=CC(=O)C=C1,.,-,-,-,.,.
O=C(c1cc(COc2ccc(F)cc2Cl)on1)N1CCCC(c2ccccc2)C1 (stereo not given),.,-,-,-,.,.
CC(=O)N(CCC(Cc1ccccc1)c1ccc2c(c1)OCO2)Cc1ccccc1F (stereo not given),-,21,-,-,-,-
OCCNCc1cc(Br)ccc1OCc1ccc(F)cc1,.,-,-,-,.,.
